ChEMBL document CHEMBL5724801, “EUbOPEN Chemogenomics Library - Multiplex” (2024)
“And” between values parts separate entries of the source, which are not always exact repeats. Equal values may be shown once.

System: U2OS
Assay: Multiplex assay against U2OS
Type: toxicity, cell-based
Conditions: human
Procedure, shortened: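 On a CQ1 microscope at 37°C and 5% CO2, live cells were imaged after compound addition. They had been stained at seeding with Hoechst33342, BioTracker Green Microtubule Cytoskeleton Dye, MitoTracker Red and Annexin V Alexa Fluor 680. CellPathfinder machine-learning gating assigned cells to Hoechst high-intensity objects or normal cells, normal cells to healthy, pyknosed or fragmented nuclei, and pyknosed cells to mitotic or apoptotic. Tubulin, mitochondrial-mass and membrane-permeability phenotypes are per cents of healthy-nucleus cells.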

[1] = 12 h, 1 µM, compound concentration 1 uM
[2] = 12 h, 10 µM, compound concentration 10 uM
[3] = 24 h, 1 µM, compound concentration 1 uM
[4] = 24 h, 10 µM, compound concentration 10 uM
[5] = 48 h, 1 µM, compound concentration 1 uM
[6] = 48 h, 10 µM, compound concentration 10 uM

How did the “Population Apoptotic (%)” value [1] turn out when `C[C@@H]1CC(=O)Nc2cccc(-c3ccc4c(c3)c(-c3cnn(C)c3)nn4C)c2N1` was run?
Its value is 92% and 88%.

What about the “Population Fragmented Nuclei (%)” value [1] of the same compound?
The value was 20% and 16%.

What about the “Population Healthy Nuclei (%)” value [1] of the same compound?
Its value is 73% and 75%.

What about the “Population Hoechst High Intensity Objects (%)” value [1] of the same compound?
Its value is 1%.

And the “Population Membrane Permeable-Phenotype (%)” value [1]?
The value was 7% and 5%.

And the “Population Mitochondria Different-Phenotype (%)” value [1]?
Its value is 4% and 2%.

And the “Population Mitotic Cells (%)” value [1]?
Its value is 7% and 11%.

And the “Population Normal (%)” value [1]?
Its value is 98%.

What about the “Population Pyknosed Nuclei (%)” value [1] of the same compound?
The value was 6% and 7%.

What about the “Population Tubulin-Different-Phenotype (%)” value [1] of the same compound?
The value was 6% and 2%.

What about the “Total Cell Count” value [1] of the same compound?
Its value is 233 and 116.

What about the “Population Apoptotic (%)” value [2] of the same compound?
Its value is 86% and 33%.

And the “Population Fragmented Nuclei (%)” value [2]?
Its value is 29% and 21%.

And the “Population Healthy Nuclei (%)” value [2]?
Its value is 58% and 74%.

And the “Population Hoechst High Intensity Objects (%)” value [2]?
The value was 2% and 1%.

What about the “Population Membrane Permeable-Phenotype (%)” value [2] of the same compound?
Its value is 11% and 7%.

And the “Population Mitochondria Different-Phenotype (%)” value [2]?
Its value is 11% and 7%.

What about the “Population Normal (%)” value [2] of the same compound?
Its value is 97% and 98%.

What about the “Population Pyknosed Nuclei (%)” value [2] of the same compound?
Its value is 12% and 4%.

And the “Population Tubulin-Different-Phenotype (%)” value [2]?
Its value is 8%.

What about the “Population Apoptotic (%)” value [3] of the same compound?
The value was 95% and 100%.

What about the “Population Fragmented Nuclei (%)” value [3] of the same compound?
Its value is 20% and 22%.

What about the “Population Healthy Nuclei (%)” value [3] of the same compound?
Its value is 71% and 74%.

What about the “Population Hoechst High Intensity Objects (%)” value [3] of the same compound?
The value was 2% and 1%.

What about the “Population Membrane Permeable-Phenotype (%)” value [3] of the same compound?
The value was 5% and 1%.

What about the “Population Mitochondria Different-Phenotype (%)” value [3] of the same compound?
The value was 2% and 1%.

And the “Population Mitotic Cells (%)” value [3]?
Its value is 4% and 0%.

What about the “Population Normal (%)” value [3] of the same compound?
The value was 97% and 98%.

And the “Population Pyknosed Nuclei (%)” value [3]?
Its value is 7% and 4%.

What about the “Population Tubulin-Different-Phenotype (%)” value [3] of the same compound?
The value was 2% and 0%.

What about the “Total Cell Count” value [3] of the same compound?
The value was 294 and 152.

What about the “Population Apoptotic (%)” value [4] of the same compound?
The value was 90% and 83%.

What about the “Population Fragmented Nuclei (%)” value [4] of the same compound?
The value was 24% and 15%.

And the “Population Healthy Nuclei (%)” value [4]?
Its value is 63% and 78%.

And the “Population Hoechst High Intensity Objects (%)” value [4]?
Its value is 4% and 1%.

And the “Population Membrane Permeable-Phenotype (%)” value [4]?
The value was 7% and 6%.

And the “Population Mitochondria Different-Phenotype (%)” value [4]?
Its value is 6% and 1%.

What about the “Population Mitotic Cells (%)” value [4] of the same compound?
The value was 10% and 16%.

What about the “Population Normal (%)” value [4] of the same compound?
Its value is 95% and 98%.

What about the “Population Pyknosed Nuclei (%)” value [4] of the same compound?
The value was 11% and 6%.

And the “Population Tubulin-Different-Phenotype (%)” value [4]?
Its value is 3% and 4%.

And the “Total Cell Count” value [4]?
Its value is 266 and 97.

And the “Population Apoptotic (%)” value [5]?
Its value is 100%.

What about the “Population Fragmented Nuclei (%)” value [5] of the same compound?
Its value is 19% and 13%.

What about the “Population Healthy Nuclei (%)” value [5] of the same compound?
Its value is 73% and 77%.

And the “Population Hoechst High Intensity Objects (%)” value [5]?
Its value is 1%.

What about the “Population Membrane Permeable-Phenotype (%)” value [5] of the same compound?
Its value is 4% and 2%.

What about the “Population Mitochondria Different-Phenotype (%)” value [5] of the same compound?
Its value is 2%.

What about the “Population Mitotic Cells (%)” value [5] of the same compound?
Its value is 0%.

What about the “Population Normal (%)” value [5] of the same compound?
The value was 98%.

And the “Population Pyknosed Nuclei (%)” value [5]?
The value was 6% and 8%.

What about the “Population Tubulin-Different-Phenotype (%)” value [5] of the same compound?
The value was 3% and 2%.

What about the “Total Cell Count” value [5] of the same compound?
Its value is 437 and 224.

And the “Population Apoptotic (%)” value [6]?
The value was 100%.

And the “Population Fragmented Nuclei (%)” value [6]?
Its value is 28% and 23%.

And the “Population Healthy Nuclei (%)” value [6]?
The value was 65% and 71%.

And the “Population Hoechst High Intensity Objects (%)” value [6]?
The value was 3% and 4%.

And the “Population Membrane Permeable-Phenotype (%)” value [6]?
The value was 8% and 3%.

What about the “Population Mitochondria Different-Phenotype (%)” value [6] of the same compound?
The value was 3% and 0%.

And the “Population Mitotic Cells (%)” value [6]?
The value was 0%.

And the “Population Normal (%)” value [6]?
Its value is 96% and 95%.

And the “Population Pyknosed Nuclei (%)” value [6]?
The value was 5% and 4%.

And the “Population Tubulin-Different-Phenotype (%)” value [6]?
Its value is 5% and 3%.

And the “Total Cell Count” value [6]?
Its value is 394 and 149.
